This is a sample that favours compounds with a hit; in the whole collection about 1.1% have one here.
FXIa inh = inhibitors of human coagulation factor XIa. purified FXIa, Boc-Glu-Ala-Arg-AMC fluorogenic substrate. inhibition, % at 5 µM. 0.14% of 220,000 active. AID 798;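 active = inhibition of at least 40%; inactive = inhibition below 40%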;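 also: fluorescence of freed AMC excited at 355 nm; 0% = enzyme without compound and 100% = no enzyme blank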
FXIIa inh = inhibitors of human coagulation factor XIIa; P00748; purified FXIIa, Boc-QGR-AMC fluorogenic substrate, 2 h; inhibition, % at 5 µM; 0.3% of 220,000 active; in the data active = inhibition above about 40%;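 also: 0% = enzyme with no compound and 100% = blank without enzyme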
Thrombin inh = blocks human thrombin protease activity; inhibition, % at 5 µM; alpha-thrombin, Boc-VPR-AMC fluorogenic substrate cleavage; 0.26% of 220,000 active; P00734;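 active = inhibition at or above 40%; inactive = inhibition below 40%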;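 also: 0% = enzyme with no compound and 100% = wells without enzyme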
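Material: human alpha-thrombin enzyme / Medium: pH 7.5 Tris (50 mM) with NaCl 150 mM, Tween 20 0.05% / Compound: single-point dosing at 5 µM, 0.2% DMSO / Incubation: enzyme reaction carried out at room temperature / Detection: AMC fluorescence, 355/460 nm / Read-out basis: percent inhibition scaled between no-compound controls and no-enzyme blanks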
Furin inhibitor = human furin inhibition. P09958. purified furin, fluorogenic substrate cleavage. inhibition, % at 20 µM or 30 µM. 0.061% of 220,000 active. AID 463115; in the data active = inhibition above about 25%
Target sequence (P09958 108-714 limits assumed): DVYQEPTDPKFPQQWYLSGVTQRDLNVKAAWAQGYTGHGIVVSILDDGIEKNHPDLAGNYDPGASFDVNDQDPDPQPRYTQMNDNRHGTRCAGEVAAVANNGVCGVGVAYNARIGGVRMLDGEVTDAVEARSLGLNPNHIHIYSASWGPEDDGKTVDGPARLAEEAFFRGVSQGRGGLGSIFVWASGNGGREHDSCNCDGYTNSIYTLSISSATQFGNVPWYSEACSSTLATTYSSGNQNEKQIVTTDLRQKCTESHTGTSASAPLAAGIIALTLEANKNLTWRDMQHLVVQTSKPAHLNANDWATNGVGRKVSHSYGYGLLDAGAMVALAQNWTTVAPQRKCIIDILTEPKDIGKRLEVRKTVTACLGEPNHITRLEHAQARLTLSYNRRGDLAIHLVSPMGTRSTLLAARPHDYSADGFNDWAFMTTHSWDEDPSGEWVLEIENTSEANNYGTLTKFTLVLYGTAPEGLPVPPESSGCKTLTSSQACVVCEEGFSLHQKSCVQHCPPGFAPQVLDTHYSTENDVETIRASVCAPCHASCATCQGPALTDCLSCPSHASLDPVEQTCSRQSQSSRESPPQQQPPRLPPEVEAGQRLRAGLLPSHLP
KLK5 inh = inhibitors of human kallikrein 5; recombinant hK5, fluorogenic AMC substrate cleavage; inhibition, % at 5 µM; 0.59% of 210,000 active;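 active = inhibition of 40% or more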;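 also: 0% = enzyme controls without compound and 100% = no-enzyme blanks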
Active calls of the source: *; . = no result given.

SMILES	FXIa inh	FXIIa inh	Thrombin inh	Furin inhibitor	KLK5 inh
Cc1cc(=O)n2c(n1)SCOC2	20.8	42.8*	4.8	-6.7	35.0
Nc1nc(NCCCN2CCOCC2)nc(Nc2ccccc2F)c1[N+](=O)[O-]	4.0	13.2	2.4	-5.1	4.0
Cc1occc1C(=O)N/N=C/c1ccc(Br)s1	17.0	33.6	27.7	-10.2	48.6*
CC(Sc1nnc2ccccn12)C(=O)Nc1ccc(Cl)cn1 (stereo not drawn)	0.8	16.9	-6.4	-17.5	-7.8
CC1CCC2(CC1)SCC(=O)N2c1ccccc1 (stereo not drawn)	21.2	24.0	20.1	-2.6	90.6*
CC12CCC(c3c(C(=O)N4CCOCC4)nn(-c4ccccc4)c31)C2(C)C (stereo not drawn)	31.0	40.5*	1.6	-6.8	40.6*
C=C(C)COc1ccc(-c2nc(N)ncc2-c2ccc(OC)cc2)c(O)c1	-0.3	6.1	-2.2	-6.0	1.5
O=C(O)CCCC(=O)N1N=C(c2ccccc2)CC1c1cccs1 (stereo not drawn)	49.5*	25.1	6.9	-3.6	24.1
O=C1CC(N2CCC(c3nc4ccccc4o3)CC2)C(=O)N1c1ccc(Cl)c(C(F)(F)F)c1 (stereo not drawn)	41.9*	-7.7	-3.8	-15.3	-21.2
CCOC(=O)c1[nH]c(C)c(C(=O)OCC(=O)N2CC(=O)Nc3ccccc32)c1C	8.0	29.4	8.3	-14.1	41.6*
COc1ccc(NC(NC(=O)c2cccnc2)C(Cl)(Cl)Cl)cc1 (stereo not drawn)	29.5	54.7*	12.5	-3.9	13.7
CC(C)[C@H](NC(=O)[C@H](CCCN=C(N)N)NC(=O)NC(Cc1ccccc1)C(=O)O)C(=O)NC(C=O)CCCN=C(N)N (stereo partly drawn)	43.4*	47.4*	6.9	-6.6	32.4
CC(=O)c1sc(=S)n(-c2ccccc2)c1C	11.2	23.2	13.6	1.0	12.8
Cc1[nH]n(C)c(=O)c1[N+](=O)[O-]	-0.1	11.0	1.2	-11.2	3.4
Cc1ccc(Sc2cc(Cl)nc(N)n2)cc1	10.2	19.8	23.2	-12.2	77.1*
O=C(N/N=C/c1ccc(F)cc1)c1ccccc1	-0.2	9.8	-7.3	-20.1	1.8
O=C(Oc1cncc(Cl)c1)c1ccco1	83.7*	60.9*	20.5	-24.2	41.7*
N#C/C(=N\Nc1ccccc1)C(N)=S	34.6	107.3*	37.6	18.5	27.0
Cc1cc(=O)[nH]c(/N=C(\N)Nc2ccc(SC(F)F)cc2)n1	-2.5	7.6	-1.6	-20.7	-1.8
O=S(=O)(NCc1cn2ccccc2n1)c1ccccc1F	1.6	13.4	2.6	-28.1	2.7
Cc1ccc(S(=O)(=O)Nc2ccc(S(=O)(=O)Nc3cc(C)nc(C)n3)cc2)cc1	1.3	7.8	.	-10.3	-1.1
CCOC(=O)c1cc2sccc2n1CC(=O)N1c2ccccc2CC1C (stereo not drawn)	13.0	48.3*	-10.2	-22.9	-9.0
COCCCNC(=O)Cc1coc2ccc3ccccc3c12	3.2	8.4	1.0	-19.4	-9.3
COc1cc(NC(=O)CN2CCN(S(=O)(=O)c3ccc(C(C)C)cc3)CC2)cc(OC)c1	14.7	26.0	10.4	-17.3	40.5*
COc1cccc(CNC(=O)C(=O)NCC(c2ccco2)N2CCOCC2)c1 (stereo not drawn)	0.9	7.2	-14.3	-20.6	-10.5
SMILES	FXIa inh	FXIIa inh	Thrombin inh	Furin inhibitor	KLK5 inh
COc1ccc(C2C(C(C)=O)=C(O)C(=O)N2c2nccs2)cc1OC (stereo not drawn)	10.9	50.4*	23.4	-5.5	56.6*
COc1ccc(N/C(C)=C/C(=S)Nc2ccccc2)cc1	9.5	11.5	-15.8	-19.7	-5.0
Cc1ccc(N2CC(C(=O)N/N=C/c3cccc([N+](=O)[O-])c3)CC2=O)cc1 (stereo not drawn)	4.6	17.4	103.7*	-15.2	33.3
CC(C)c1ccc(NC(=O)NN2CCOCC2)cc1	-6.0	8.7	5.9	-19.0	-14.4
Cc1ccc2c(c1)C(=O)N(CCCCO)C2=O	11.2	3.6	-1.9	-18.6	-2.2
CCCCNC(=O)Cc1coc2ccc3ccccc3c12	0.8	20.2	7.6	-28.2	58.4*
COc1ccc(CCNC(=O)Cn2nnc(-c3ccc(N4CCOCC4)cc3)n2)cc1OC	-9.4	-6.4	1.8	-5.1	126.1*
CCCCCCCCCC(=O)Nn1cnc2ccccc2c1=O	31.5	52.0*	1.6	-14.2	70.0*
Cc1ccc(-c2cc(C(F)(F)F)c(C#N)c(SCC(=O)O)n2)cc1	12.1	13.3	1.4	1.9	16.2
COc1cc(C2N3CC4(C)CN2CC(C)(C3)C4)ccc1O (stereo not drawn)	0.4	5.9	-0.5	-15.2	-22.4
Cn1nc(C(F)(F)F)c2cc(C(=O)NC3CC3)sc21	1.5	3.7	0.7	9.6	-11.9
CN(C)c1ccnc(NCc2ccccc2)c1C#N	11.0	14.4	-0.9	-18.6	-9.3
Cc1ccc(NC(=S)N2CCCC(O)C2)cc1 (stereo not drawn)	-6.1	5.3	-8.0	-20.1	-2.0
Cc1ccc(C(=O)NCC(=O)OCC(=O)/C=C2\N(C)c3ccccc3C2(C)C)cc1C	5.8	8.4	0.2	5.6	-7.9
CCOCCCn1cnc2c(c1=O)c1nc3ccccc3nc1n2-c1ccc(C)cc1	4.5	5.2	4.2	-4.9	-9.7
COC(=O)c1ccccc1NC(=O)c1cc2nc(C3CC3)cc(C(F)(F)F)n2n1	-12.3	6.6	-3.2	-15.9	-17.1
CCOC(=O)CNC(=O)CSc1nnc(NC(=O)c2ccccc2Cl)s1	-5.3	0.5	-9.2	-23.9	-5.0
CCN(CC)C(=O)CSc1ccccc1N	2.6	2.2	11.9	-0.3	46.9*
Cc1ccc(N=Nc2c(N)n(-c3ccccc3)[nH]c2=O)cc1	17.6	16.2	21.8	-18.1	40.4*
O=C(COc1ccc(Cl)cc1Cl)NC(=O)N1CCOCC1	-6.3	4.9	-5.9	35.6*	-6.7
CCc1ccccc1NC(=O)c1nnn(CC(=O)Nc2cccc(C)c2C)c1N	2.0	16.7	0.6	2.6	-4.7
Cc1ccc(/C=N/NC(=O)c2ccoc2C)s1	-5.8	6.1	-5.9	1.4	-7.7
CCc1ccc(NC(=S)NC(=O)CC(C)C)cc1	1.0	-2.0	-8.9	-20.9	-7.9
O=C1CN(C(=O)COC(=O)c2oc3ccccc3c2COc2ccccc2)c2ccccc2N1	19.8	47.0*	2.6	-5.9	-16.8
O=C(O)Cc1ccccc1C(=O)O	-14.2	-4.0	43.8*	-20.9	-24.5
O=C(N/N=C/C1C(c2ccccc2)C1(Cl)Cl)c1cccc(Cl)c1 (stereo not drawn)	-16.5	0.5	-12.4	-7.5	-14.5
Cc1cc(N2C(=O)CC(Cc3ccc(Cl)cc3)C2=O)no1 (stereo not drawn)	-2.8	18.3	4.6	-22.6	40.3*
Cc1ccc(-n2c(C)cc(C(=O)CSc3nncs3)c2C)cc1	7.0	-4.5	55.5*	-8.6	20.7
COC(=O)c1cccc(NC(=O)Nc2ccc(Cl)cc2)c1	1.5	1.1	-6.4	-24.7	11.7

From PubChem
